# Screening results as filed in PubChem BioAssay.
# PvdQ inh = P. aeruginosa PvdQ acylase inhibitors, primary screen, biochemical, fluorescence, plate reader and imaging, single point | PvdQ acylase [Pseudomonas aeruginosa LESB58] | purified PvdQ acylase | inhibition, % at 10 µM | hit rate 0.063% among 340,000; in the data active = inhibition above about 30%, passing the limit was not always enough;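 also: 0% = vehicle neutral wells and 100% = reference inhibitor wells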
# Tb MetRS inh = T. brucei MetRS inhibitors, primary screen, biochemical, luminescence. methionyl-tRNA synthetase (Trypanosoma brucei brucei). purified T. brucei MetRS, ATP depletion, Kinase-Glo luminescence. inhibition, % at 11.9 µM. hit rate 0.4% among 360,000. AID 624268, 2012;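 active = inhibition above a per-plate cutoff of the control wells' mean inhibition plus 3 SD, cut at about 5.5% in these data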;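 also: 0% = DMSO wells median and 100% = median of wells with control inhibitor compound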
#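 assay system = parasite MetRS enzyme | timing = 15 min preincubation, 2 h reaction, all 25 °C | evaluation = percent inhibition relative to median high and low control wells | medium = HEPES buffer containing pyrophosphatase, BSA, spermine, DTT | compound = single dose, 11.9 µM final nominal, 0.9% final DMSO | detection = Kinase-Glo luminescence, ATP depletion format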
# CAL PDZ FP-1 = untagged CAL PDZ binding inhibitors, primary screen, biochemical, fluorescence polarization, HTS. AID 602252, 2012. inhibition, % at 24.9 µM. purified CAL PDZ, TMR-peptide fluorescence polarization, 1 h. hit rate 0.92% among 300,000;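 active = mean inhibition of at least 30% with at least half of replicates also reaching 30%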;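 also: 0% = DMSO neutral control and 100% = excess unlabeled competitor peptide PRC23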
# DYRK1A inh = rat Dyrk1A kinase inhibitors, primary screen, biochemical, single point, plate reader; Dual specificity tyrosine-phosphorylation-regulated kinase 1A (Rattus norvegicus), Q63470; ADP-Glo luminescence, NFATc1 peptide; inhibition, % at 12.5 µM; hit rate 0.43% among 310,000; AID 504441, 2011; in the data active = inhibition above about 50%;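 also: plate controls were vehicle with enzyme for no effect and no enzyme for full effect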
# CAL PDZ FP-2 = CAL PDZ peptide-binding inhibitors, primary screen, biochemical, fluorescence polarization, Cer-tagged CAL PDZ, HTS. inhibition, % at 20 µM. Golgi-associated PDZ and coiled-coil motif-containing protein (Homo sapiens), Q9HD26. hit rate 0.02% among 330,000. purified CAL PDZ, TMR-peptide fluorescence polarization, 1 h;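 active = highest replicate inhibition of at least 40%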;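 also: plate controls were DMSO neutral control wells for no effect and unlabeled competitor peptide control wells for full effect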
#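 Material: tagged CAL PDZ protein CerCALP, purified; buffer or medium: sodium phosphate/NaCl buffer pH 7.4 with TCEP, IgG, Thesit; also added: fluorescent TMR peptide probe; schedule: 1 h incubation at room temperature before polarization reading; technique: fluorescence polarization from S- and P-plane intensities, G-factor corrected; control set: unlabelled peptide and DMSO controls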
# CDK5 inh = inhibitors of human CDK5/p35 kinase, primary screen, biochemical, single concentration; inhibition, % at 10 µM; Recombinant CDK5/p35, ADP-Glo luminescence, 60 min; hit rate 0.01% among 330,000; Cyclin-dependent kinase 5 (Homo sapiens) + Cyclin-dependent kinase 5 activator 1 (Homo …;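 active = highest replicate inhibition of at least 50% and at least 75% of replicates reaching 50%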;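 also: plate controls were DMSO neutral control for no effect and GW8510 at 10 µM for full effect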
# Target sequence (Q00535 whole entry, looked up): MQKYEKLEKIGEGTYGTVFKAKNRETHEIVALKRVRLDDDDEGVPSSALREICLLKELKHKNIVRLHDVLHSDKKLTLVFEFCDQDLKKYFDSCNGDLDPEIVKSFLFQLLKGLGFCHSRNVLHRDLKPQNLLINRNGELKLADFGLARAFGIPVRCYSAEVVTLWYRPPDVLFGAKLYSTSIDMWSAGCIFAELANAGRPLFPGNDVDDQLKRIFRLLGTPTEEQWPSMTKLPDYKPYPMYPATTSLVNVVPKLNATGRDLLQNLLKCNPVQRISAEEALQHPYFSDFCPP
# Target sequence (Q15078 whole entry, looked up): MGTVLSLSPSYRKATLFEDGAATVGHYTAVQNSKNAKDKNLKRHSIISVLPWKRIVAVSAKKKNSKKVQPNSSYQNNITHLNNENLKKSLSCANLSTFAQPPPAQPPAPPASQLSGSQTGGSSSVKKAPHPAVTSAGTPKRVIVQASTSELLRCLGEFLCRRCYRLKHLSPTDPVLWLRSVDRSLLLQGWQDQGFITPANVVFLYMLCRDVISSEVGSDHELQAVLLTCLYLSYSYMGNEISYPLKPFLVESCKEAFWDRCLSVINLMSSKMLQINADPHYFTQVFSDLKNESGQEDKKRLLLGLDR
# Tb MetRS conf = T. brucei MetRS inhibitors, confirmation, biochemical, luminescence. shares compounds with Tb MetRS inh. T. brucei MetRS enzyme, luminescence (ATP depletion). inhibition, % at 11.9 µM. hit rate 93% among 1,400. AID 624412, 2012; in the data active = inhibition above about 7%
# Jurkat tox = Jurkat T cell cytotoxicity, cytotoxicity control for T. brucei MetRS inhibitor project, luminescence, high throughput | shares compounds with Tb MetRS inh | Jurkat cells viability, ATP luminescence | inhibition, % at 8.3 µM | hit rate 12% among 1,400; in the data active = inhibition above about 15%;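 also: 0% = vehicle and 100% = reference inhibitor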
# TbMetRS FP orth = T. brucei MetRS inhibitors, orthogonal assay for T. brucei MetRS inhibitor project, biochemical, fluorescence polarization; shares compounds with Tb MetRS inh; purified T. brucei MetRS; inhibition, % at 11.9 µM; hit rate 44% among 1,400; AID 651607, 2012; in the data active = inhibition above about 17%;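 also: 0% = vehicle wells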
# Starred values were filed as active, the others as inactive; / = no result given. An excerpt weighted towards active compounds, which were near 1.4% of everything screened.
SMILES,PvdQ inh,Tb MetRS inh,CAL PDZ FP-1,DYRK1A inh,CAL PDZ FP-2,CDK5 inh,Tb MetRS conf,Jurkat tox,TbMetRS FP orth
Cc1nn(-c2ccccc2)c(C)c1/C=N/Nc1nc2ccccc2[nH]1,1,8.0*,-3,4,0,2,14*,9,13
Cc1cc(C)n(-c2ccc(C(=O)Nc3nc4ccccc4s3)cc2)n1,-9,0,-1,31,-1,0,/,/,/
O=C(O)c1ccc(-n2c(O)c(C=C3N=c4ccccc4=N3)sc2=S)cc1,-1,7.8*,10,13,0,0,33*,-5,11
O=C(CC(=O)Nc1ccc(F)cc1)Nc1ccc(F)cc1,-14,7.0*,-8,0,2,0,18*,-8,6
CC(=O)C(Cc1ccccc1)NC(=O)CCl (stereo unspecified),0,-1,1,/,0,0,/,/,/
COc1ccc(NC(=O)CN(C)C(=O)c2ccc3c(c2)NC(=O)CS3)cc1,-11,7.9*,-2,/,0,0,33*,-8,6
O=C(Cn1cnnn1)NCCc1ccc(Cl)cc1Cl,-4,9.4*,-7,0,-1,-1,18*,3,13
Cc1ccc2nc(C)cc(Cl)c2c1,-7,0,0,-1,-3,0,/,/,/
CC(C)(C)OC(=O)Nc1ccccc1-n1nnnc1C(C(=O)c1ccc(F)cc1)N1CCOCC1 (stereo unspecified),/,0,/,/,/,/,/,/,/
COc1cccc(CN2CCCC(C(=O)Nc3ccc(-c4cscn4)cc3)C2)c1 (stereo unspecified),-8,7.4*,-4,-2,-3,0,28*,11,10
CCCNC(=O)C1(C)CCCN(Cc2ccc(-c3ccccc3)o2)C1 (stereo unspecified),/,0,/,/,/,/,/,/,/
COc1cccc(OC)c1C(=O)NCCOc1cc(C)cc(C)c1,-21,0,-5,12,0,0,/,/,/
O=C(C[C@H]1C(=O)N(c2ccccc2)C[C@@H]1Cc1ccccc1)Nc1ccc(Br)cc1,/,7.6*,/,/,/,/,18*,3,11
Clc1ccc(OCCCCCN2CCCC2)c(Br)c1,-14,6.2*,0,-5,-2,-1,13*,13,4
COc1cc(NC(C)CCCN)c2nc(C)ccc2c1Oc1ccc(F)cc1 (stereo unspecified),/,0,/,/,/,/,/,/,/
NC(=O)Cn1ccc(O)c(Cc2ccc(Cl)cc2Cl)c1=O,-11,25*,-1,4,0,-5,37*,-7,20*
COc1ccc(OCC(O)CNC(=O)c2ccc(OC)cc2)cc1 (stereo unspecified),-5,-1,-1,1,-1,1,/,/,/
COc1ccc(CCN2C(=S)N(C)C(=O)C2CC(=O)Nc2ccc(OC)cc2)cc1 (stereo unspecified),-16,44*,-1,-3,-1,0,62*,-4,31*
C[C@@H]1CN([C@H](C)CO)C(=O)c2cc(Br)cnc2O[C@H]1CN(C)C,/,0,/,/,/,/,/,/,/
